Compound activity deposited in PubChem by The Scripps Research Institute Molecular Screening Center.
This is a sample that favours compounds with a hit; in the whole collection about 2.1% have one here.
IMP-1 inh – inhibitors of Pseudomonas aeruginosa IMP-1 metallo-beta-lactamase | purified IMP-1, nitrocefin hydrolysis, epi-absorbance fluorescence | inhibition, % at 5.6 µM | 290,000 compounds, 0.45% hits | AID 1556;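 active = inhibition above the mean plus 3 SD of all compounds in the same screening run, cut at about 4.5% in these data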;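 also: 0% = IMP-1 with DMSO and 100% = DMSO wells lacking enzyme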
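Assay system: purified IMP-1; Quantity: IMP-1 0.2 nM before substrate addition; Medium: HEPES buffer pH 7.1 with ZnSO4 and Brij 35; Incubation: 15 min enzyme–compound preincubation, then 25 min nitrocefin reaction, 25 °C; Signal: fluorescence quenching readout, ex 480/em 530 nm; Controls: DMSO with and without IMP-1; Repeats: singlicate testing.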
VIM-2 inhibitor – inhibitors of Pseudomonas aeruginosa VIM-2 metallo-beta-lactamase; inhibition, % at 5.6 µM; AID 1527; 290,000 compounds, 0.89% hits; purified VIM-2, nitrocefin hydrolysis, epi-absorbance fluorescence;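 active = inhibition above the mean of all tested compounds plus 3 SD, cutoff set per screening run, cut at about 7.5% in these data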;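 also: red hydrolysis product quenches plate fluorescence so inhibitors raise well fluorescence; 0% = enzyme with DMSO and 100% = DMSO without enzyme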
PKA-R1A activ – PKA-R1A complex activation | P00514+P68181 | PKA-R1A dissociation, Cy5-IP20 fluorescence polarization; scaled: DMSO 0%, 113 µM cGMP 100% | activation, % at 11.4 µM | 340,000 compounds, 0.083% hits;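 active = percent activation above the mean of all tested compounds plus 3 SD, cut at about 19% in these data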;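 also: higher means more PKAc released from R1A so a rise in polarization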
bovine MsrA act – activates bovine MsrA enzyme | 360,000 compounds, 0.3% hits | activation, % at 10.6 µM | AID 602163 | purified bovine MsrA, absorbance read-out; in the data active = activation above about 7.5%;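 also: 0% = vehicle and 100% = reference activator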
MsrA inhibitor – inhibitors of bovine MsrA | purified bovine MsrA, absorbance read-out | inhibition, % at 15.5 µM | 360,000 compounds, 0.75% hits;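 also: 0% = vehicle wells with enzyme and 100% = reference inhibitor wells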
PKA-R2B activ – activates the human PKA-R2B holoenzyme complex; PKA-R2B holoenzyme dissociation, Cy5-IP20 fluorescence polarization; R2B truncated from residue 108, S112A mutant; 0% DMSO only, 100% 113 µM cGMP; activation, % at 11.4 µM; 340,000 compounds, 0.079% hits; AID 504700;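 active = activation above a cutoff set at the mean over all compounds plus 3 SD, cut at about 18% in these data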;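 also: higher means more holoenzyme dissociation and a rise in polarization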
Target sequence (P31323 whole entry, looked up, other chains not shown, the tested form may be a part): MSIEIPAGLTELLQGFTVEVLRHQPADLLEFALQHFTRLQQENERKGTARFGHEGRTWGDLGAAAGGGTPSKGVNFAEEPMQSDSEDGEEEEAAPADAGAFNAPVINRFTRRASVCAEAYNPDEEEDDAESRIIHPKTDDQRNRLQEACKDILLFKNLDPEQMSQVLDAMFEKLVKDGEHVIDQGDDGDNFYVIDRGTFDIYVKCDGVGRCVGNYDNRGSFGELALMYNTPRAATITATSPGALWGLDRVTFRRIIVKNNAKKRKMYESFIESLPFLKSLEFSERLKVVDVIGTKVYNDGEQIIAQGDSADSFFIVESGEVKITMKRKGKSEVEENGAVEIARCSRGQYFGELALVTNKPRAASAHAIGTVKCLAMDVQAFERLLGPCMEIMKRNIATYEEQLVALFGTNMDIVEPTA
MsrA conf – bovine MsrA inhibition, confirmed; shares compounds with MsrA inhibitor; 2,300 compounds, 41% hits; purified bovine MsrA, absorbance read-out; inhibition, % at 15.5 µM;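 also: coupled to thioredoxin reductase with NADPH and selenocystamine and DMSO as substrate; 0% = vehicle only and 100% = full effect of reference inhibitor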
* hit, by the source's call; · = no result given. Rule as the data show it, unless noted: active = inhibition above about 4.5%; inactive = the rest.

SMILES	IMP-1 inh	VIM-2 inhibitor	PKA-R1A activ	bovine MsrA act	MsrA inhibitor	PKA-R2B activ	MsrA conf
CCOC(=O)c1sc(-c2ccccn2)nc1C	-4	0	14	-3	2	-4	·
CCOc1cc(/C=N/N=C2/NC(=O)C(CC(=O)O)S2)ccc1OCc1ccccc1Cl (stereo unspecified)	-3	-3	-3	-4	6.8*	-12	4.8*
O=[N+]([O-])c1ccc(Nc2ccccc2)c2nonc12	-4	-3	7	4	5.8*	2	4
O=C(Nc1sc2c(c1C(=O)O)CCCCC2)c1ccco1	-2	-1	-6	-1	6.0*	2	4
Cc1nc(SCC(=O)NC(=O)NCCC(C)C)c2c(-c3cccs3)csc2n1	-1	0	4	-7	3	-5	·
N#Cc1c(-n2cccc2C=O)sc2c1CCCC2	-3	-3	-6	-5	11*	2	10.0*
CCOc1cc(/C=N/N=C2/NC(=O)C(CC(=O)O)S2)ccc1OS(=O)(=O)c1ccc(C)cc1 (stereo unspecified)	-3	-4	-3	-2	5.6*	5	3
COc1ccc(/C=C/C(=O)N2CCC(C(N)=O)CC2)cc1S(=O)(=O)N1CCOCC1	-2	1	-15	-3	0	-9	·
CCc1c(-c2cccc(Br)c2)ncn1CCc1ccccc1OC	·	·	·	·	0	·	·
O=C(c1ccco1)c1cc2c(ccc3ccccc32)oc1=O	-2	1	0	-4	13*	8	28*
COC(=O)c1ccc(N)c2c(N)ccc(C(=O)OC)c12	·	·	·	·	1	·	·
CCOC(=O)/C(C#N)=C1/C=CNC(=O)N1	0	-2	7	-10	4.7*	0	3
CC(C)CN=CC1=C(O)c2ccccc2C1=O	-1	-1	-5	-5	4	-6	·
N#Cc1cc([N+](=O)[O-])cnc1NCC(O)CO (stereo unspecified)	-2	-2	-3	-4	5.4*	-1	5
Cc1cc(C)n(CC(=O)N2CCc3ccccc32)c(=O)c1C#N	-2	-5	4	-1	3	-7	·
O=C(NNC(=O)C1CC1)c1cc2cc3ccccc3nc2s1	-1	3	-10	-4	4.9*	-16	2
O=C(CCN1C(=O)S/C(=C\c2ccccc2)C1=O)N1CCOCC1	2	3	-12	3	5.7*	-4	3
CC(=O)c1ccc(-c2nnc(CCC(=O)N3CCCC(C(=O)CC(C)C)C3)o2)s1 (stereo unspecified)	1	2	3	-3	0	2	·
CCOC(=O)C1=C(C)NC(C)=C(C(=O)OCC)C1C(=O)OCC(=O)NCc1ccco1	·	·	1	-2	1	-3	·
O=C(CCN1C(=O)S/C(=C/c2ccccc2)C1=O)Nc1ccc(C(=O)O)c(O)c1	-3	-1	-3	-6	5.7*	-12	2
Cc1ccc(S(=O)(=O)Oc2ccc(/C=N/N=C3/NC(=O)C(CC(=O)O)S3)cc2)cc1 (stereo unspecified)	·	·	·	-4	4	·	·
CC1CCc2c(sc(NC(=O)c3ccco3)c2C(=O)O)C1 (stereo unspecified)	-2	-2	-5	-3	5.8*	-4	4.7*
O=C(C(=O)N1CCN(C(=O)c2cccs2)CC1)c1cccc(C(F)(F)F)c1	·	·	·	·	0	·	·
COc1ccc(/C=C(/NC(=O)c2ccccc2)c2nc3ccccc3[nH]2)cc1OC	-3	-6	5	-7	6.5*	-8	4
Cc1cc2n(c(=O)c1C#N)CCCN2c1ccccc1	-2	4	-6	-14	6.1*	-6	4.5*
COc1ccc(C(=O)/C=C/Nc2cccc(O)c2)cc1	-2	-1	3	-3	2	4	·
CN(C)c1ccc(/C=C2\SC(N3CCCCC3)=NC2=O)cc1	1	3	-7	-3	0	2	·
COc1ccc(C=C2SC(=S)NC2=O)c(OC)c1OC	·	·	-8	-16	4.8*	5	2
COc1ccc(C(=O)/C=C/Nc2cc(C)on2)cc1	-5	-6	5	-5	6.6*	1	6.2*
